The RNAGym collection of RNA variant scans (doi:10.1126/science.aae0568)
Fewer inactive variants are shown than the library holds.

B1: tRNA (parent)
chain: GUUCCGUUGGCGUAAUGGUAACGCGUCUCCCUCCUAAGGAGAAGACUGCGGGUUCGAGUCCCGUACGGAACG

Variants of: B1
Test: yeast fitness relative to wild type (ratio to wild type); higher = fitter; tRNA-Arg(CCU), competitive growth, 37 C, YPD
Summary of the method: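 Variants of the tRNA-Arg(CCU) gene, chemically synthesised with a 3% per-site mutation rate at 69 sites, were placed at the native genomic locus in Saccharomyces cerevisiae. The pooled strains were competed in YPD at 37°C for 24 hours in six parallel replicates. Gene amplicons from the start population and from each end population were read by 100-nucleotide paired-end sequencing. Darwinian fitness relative to wild type came from changes in genotype frequencies; genotypes needed ≥ 100 starting reads, and estimates < 0.5 were set to 0.5.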

Variant	yeast fitness
C5U C11U A15C C29A C30A A36U G38C C61U C66A	≤ 0.5
C5G U32A G48C C62U	≤ 0.5
C5G U19G C22U A43C G51A	≤ 0.5
C5U C11G A14G C29G	≤ 0.5
C5U A21U C30G G58C	≤ 0.5
C5U A21G A57C	0.562
C5U A14C A21C C33U G56A	≤ 0.5
C5U C22G U47C	0.687
C5U A37C A43C A45C	≤ 0.5
C5U A14C A45C A65C	0.561
C5U A20U G56C A65G A70U	≤ 0.5
C5U A14G C24U U28C	≤ 0.5
C5U A15G C60A A70C	≤ 0.5
C5G U19C C24U	0.684
C5U A15C A21G C27U C46U	≤ 0.5
C5U A14C A21C	0.552
C5U C11G G48C C66U	≤ 0.5
C5U A14G A65U G67A	0.689
C5U A14G C24U A40U C55G	≤ 0.5
C5U A37G G56C A65C	≤ 0.5
C5G U16C C24U	≤ 0.5

Variant	yeast fitness
C5U C24G A40C A45U	≤ 0.5
C5U A42U	0.838
C5U A45C C49U G56A	0.616
C5U A20U A45C C60U C61A	≤ 0.5
C5U A45C G56C	0.572
C5U C11G C49U C61A	≤ 0.5
C5U A20C G23C C24U C31U U64C	≤ 0.5
C5U A14C A21C U53G A57C	≤ 0.5
C5U C11A C24G C27G A36U G38C A70C	≤ 0.5
C5U A20U C30G C66U	≤ 0.5
C5G U54C C55G	≤ 0.5
C5U A40G C49U C62U A65G	≤ 0.5
C5U A14G A21U A36U G48C C55U	0.627
C5G U19C U35A A43C	≤ 0.5
C5U C24U C55U	0.711
C5U A20C A21U U53C U64A	≤ 0.5
C5U A21U C33U G50A	0.65
C5U C24U A36G C46A	0.92
C5U C24A U47A	0.656
C5U C11U A69U	0.734
C5U A21G C29U A45U	0.538

Variant	yeast fitness
C5U C11G A15U G56C C61G	≤ 0.5
C5U C27G G68C	0.577
C5U C11U C62U G68A	≤ 0.5
C5U A20C C27U G39A G56A G58C	≤ 0.5
C5U C22G A69C	0.691
C5U C11A C24G C27G A36U G38C C60A C66A	≤ 0.5
C5U C11U C24A C55A A65G	≤ 0.5
C5U A42U C49G C60A	0.575
C5U A43U C49U	0.555
C5U A20U A36G	0.674
C5U A21U C31G A37C C66U	0.51
C5U A37U C61U	0.623
C5U C22G C24G C31U	0.552
C5U A14C A70U	≤ 0.5
C5G U16A G39A	≤ 0.5
C5U C24A	0.597
C5U A21C C31U	0.695
C5G U47A G68A	≤ 0.5
C5U C27G C60A	≤ 0.5
C5U A57U C61U	0.59
C5G U54C	0.814

Variant	yeast fitness
C5U A14C A69C	≤ 0.5
C5U A70G	1.01
C5U A70U	0.98
C5U A36G C55G	≤ 0.5
C5U C11U C34A	0.558
C5U C11U U35G A43U C46G U53C A69C	0.549
C5U A14G A40G	0.648
C5U A15U U16A C29U C55U	≤ 0.5
C5U C27G A40C	≤ 0.5
C5U C24G U53A G63A	≤ 0.5
C5U A43U G44A C46A	≤ 0.5
C5G U19C A57U	0.533
C5U A42C A69C	0.803
C5G U13G C22G C29G A40U U54C C61G	0.567
C5U A15U G39A U53A G68C	≤ 0.5
C5U C22G C29G U32C	≤ 0.5
C5U A21U A37C C61A A65C	≤ 0.5
C5G U16A C27G A42C A65C	≤ 0.5
C5G U26C C30U C49U	≤ 0.5
C5G U54C G56C G58A	≤ 0.5
C5U A45U C62G A65G	0.698
